Laboratory results taken from ChEMBL document CHEMBL4152203, “Antiproliferative hydrogen sulfide releasing evodiamine derivatives and their apoptosis inducing properties” (Eur J Med Chem, 2018).
Calls of active or inactive are those of the source. No cut-off for these calls is given here.

Assays:
HL-60 [1] = assay: Induction of apoptosis in human HL60 cells assessed as increase in Bax level at 0.3 to 1.2 uM after 48 hrs by Western blot analysis; format: functional, cell-based
Method in brief: (§1)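 HL-60 treated in triplicate with 0.3, 0.6 or 1.2 μM compound; exposure is 72 h in the methods and 48 h in the legend. Lysates were run on 10% SDS-PAGE, transferred to nitrocellulose, blocked in 5% milk, and probed overnight at 4 °C with monoclonal antibodies (Bcl-2, Bax, cytochrome c, caspase-9/-3, p53, cyclin B1, cdc2). ECL detection; densitometry relative to GAPDH.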

HL-60 [2] = assay: Induction of apoptosis in human HL60 cells assessed as early apoptotic cells at 0.3 uM after 48 hrs by Annexin V-FITC/propidium iodide staining-based flow cytometric analysis (reference value: 1.11%); format: functional
HL-60 [3] = assay: Induction of mitochondrial membrane potential loss in human HL60 cells assessed as cell population with mitochondrial membrane potential collapse at 1.2 uM after 48 hrs by JC1 staining-based flow cytometry analysis (reference value: 7.65%); format: functional
HL-60 [4] = assay: Cell cycle arrest in human HL60 cells assessed as accumulation at G2/M phase at 1.2 uM after 48 hrs by propidium iodide/RNase A staining-based flow cytometric analysis (reference value: 10.19%); format: functional
HL-60 [5] = assay: Induction of apoptosis in human HL60 cells assessed as morphological changes by measuring nuclear fragmentation at 0.3 to 1.2 uM after 48 hrs by Hoechst 33258 staining-based fluorescence microscopic analysis; format: functional, cell-based
Method in brief: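 HL-60 pre-incubated 24 h, then treated 48 h with 0, 0.3, 0.6 or 1.2 μM compound or vehicle. Cells were harvested, washed twice in PBS, stained with Hoechst 33258 (2 mg/mL in PBS) for 15 min at room temperature in darkness, washed, mounted and examined by fluorescence microscopy with a DAPI filter.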

HL-60 [6] = assay: Induction of apoptosis in human HL60 cells assessed as decrease in cyclin B1 protein expression level at 0.3 to 1.2 uM after 48 hrs by Western blot analysis; format: functional, cell-based; method in brief: as §1
HL-60 [7] = assay: Cell cycle arrest in human HL60 cells assessed as accumulation at G1 phase at 0.6 uM after 48 hrs by propidium iodide/RNase A staining-based flow cytometric analysis (reference value: 65.75%); format: functional
Bel-7402 = assay: Antiproliferative activity against human Bel7402 cells after 72 hrs by MTT assay; format: functional, cell-based; conditions: Bel-7402, 72 h
Method in brief: (§2)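 Cells seeded and pre-incubated 24 h at 37 °C, 5% CO2, then exposed to compounds for 72 h. MTT (5 mg/mL stock) added for 4 h, formazan dissolved in DMSO for 10 min at room temperature, absorbance read at 570 nm. 0.1% DMSO as negative and 5-FU as positive reference. IC50 derived from inhibition ratios; mean ± SD of three independent experiments.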

HL-60 [8] = assay: Induction of apoptosis in human HL60 cells assessed as early apoptotic cells at 0.6 uM after 48 hrs by Annexin V-FITC/propidium iodide staining-based flow cytometric analysis (reference value: 1.11%); format: functional
HL-60 [9] = assay: Induction of apoptosis in human HL60 cells assessed as viable cells at 1.2 uM after 48 hrs by Annexin V-FITC/propidium iodide staining-based flow cytometric analysis (reference value: 95.56%); format: functional; conditions: HL-60, 48 h, read-out: Activity
HL-60 [10] = assay: Cell cycle arrest in human HL60 cells assessed as accumulation at S phase at 0.3 uM after 48 hrs by propidium iodide/RNase A staining-based flow cytometric analysis (reference value: 24.06%); format: functional
HL-60 [11] = assay: Induction of apoptosis in human HL60 cells assessed as early apoptotic cells at 1.2 uM after 48 hrs by Annexin V-FITC/propidium iodide staining-based flow cytometric analysis (reference value: 1.11%); format: functional
Caco-2 = assay: Antiproliferative activity against human Caco2 cells after 72 hrs by MTT assay; format: functional, cell-based; conditions: Caco-2, 72 h; method in brief: as §2
HL-60 [12] = assay: Induction of apoptosis in human HL60 cells assessed as downregulation of Bcl2 expression at 0.3 to 1.2 uM after 48 hrs by Western blot analysis; format: functional, cell-based; method in brief: as §1

`CN1c2ccccc2C(=O)N2CCc3c(n(CCCCC(=O)OCCCCOc4ccc(-c5cc(=S)ss5)cc4)c4ccccc34)C21` (centres undefined) was tested, and the Activity (HL-60 [1]) was “Active”, the Activity (HL-60 [2]) was 4.53% and the Activity (HL-60 [3]) was 35.01%. For the same compound, the Activity (HL-60 [4]) was 22.02%, the Activity (HL-60 [5]) was “Active” and the Activity (HL-60 [6]) was “Active”. It also gave an Activity (HL-60 [7]) of 38.55%, an IC50 (Bel-7402) of 48.9 µM and an Activity (HL-60 [8]) of 15.56%. For the same compound, the viability at 1.2 µM (HL-60 [9]) was 39.2%, the Activity (HL-60 [10]) was 41.49% and the Activity (HL-60 [11]) was 12.6%. For the same compound, the IC50 (Caco-2) was 2.02 µM and the Activity (HL-60 [12]) was “Active”.
